The source made the active and inactive calls. The calls are words filed in the database; no cut-off is given here.

This passage reports IC50, inhibition and Activity results from ChEMBL document CHEMBL1159122 (Bioorg Med Chem, 2010).

For assay [1], the target named is T1, Prostaglandin G/H synthase 1 (Mus musculus, UniProt P22437).
T1 sequence (P22437 whole entry): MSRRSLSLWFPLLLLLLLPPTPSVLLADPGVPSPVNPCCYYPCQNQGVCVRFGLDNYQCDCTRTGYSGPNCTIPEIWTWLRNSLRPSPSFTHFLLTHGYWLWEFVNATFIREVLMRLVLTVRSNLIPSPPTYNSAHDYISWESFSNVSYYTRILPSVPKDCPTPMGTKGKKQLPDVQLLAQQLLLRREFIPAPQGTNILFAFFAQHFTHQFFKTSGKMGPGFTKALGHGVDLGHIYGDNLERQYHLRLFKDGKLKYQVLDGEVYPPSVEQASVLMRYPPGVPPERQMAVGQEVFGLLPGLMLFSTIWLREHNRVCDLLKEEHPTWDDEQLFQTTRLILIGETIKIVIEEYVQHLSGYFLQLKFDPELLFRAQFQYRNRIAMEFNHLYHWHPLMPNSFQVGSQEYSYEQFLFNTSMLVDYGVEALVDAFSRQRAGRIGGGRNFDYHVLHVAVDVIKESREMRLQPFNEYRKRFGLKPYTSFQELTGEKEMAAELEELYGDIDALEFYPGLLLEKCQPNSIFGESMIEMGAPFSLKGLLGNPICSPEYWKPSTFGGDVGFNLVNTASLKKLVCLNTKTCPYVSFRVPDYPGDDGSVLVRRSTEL
Nature of the assay: Inhibition of COX1 in mouse RAW264.7 cells by enzyme immunoassay. Type of assay: cell-based. The method, boiled down:
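RAW 264.7 cells (5×10^5/well) grown overnight in DMEM with 10% FBS, then washed with PBS. Cells were not LPS-stimulated. Serum-free, phenol red-free DMEM; compound pretreatment 1 h at 37 °C, then 30 µM arachidonic acid for 30 min at 37 °C. PGE2 in the medium measured by EIA.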

The target of assay [2] is T2, Prostaglandin G/H synthase 2 (Homo sapiens, UniProt P35354).
T2 sequence (P35354 whole entry): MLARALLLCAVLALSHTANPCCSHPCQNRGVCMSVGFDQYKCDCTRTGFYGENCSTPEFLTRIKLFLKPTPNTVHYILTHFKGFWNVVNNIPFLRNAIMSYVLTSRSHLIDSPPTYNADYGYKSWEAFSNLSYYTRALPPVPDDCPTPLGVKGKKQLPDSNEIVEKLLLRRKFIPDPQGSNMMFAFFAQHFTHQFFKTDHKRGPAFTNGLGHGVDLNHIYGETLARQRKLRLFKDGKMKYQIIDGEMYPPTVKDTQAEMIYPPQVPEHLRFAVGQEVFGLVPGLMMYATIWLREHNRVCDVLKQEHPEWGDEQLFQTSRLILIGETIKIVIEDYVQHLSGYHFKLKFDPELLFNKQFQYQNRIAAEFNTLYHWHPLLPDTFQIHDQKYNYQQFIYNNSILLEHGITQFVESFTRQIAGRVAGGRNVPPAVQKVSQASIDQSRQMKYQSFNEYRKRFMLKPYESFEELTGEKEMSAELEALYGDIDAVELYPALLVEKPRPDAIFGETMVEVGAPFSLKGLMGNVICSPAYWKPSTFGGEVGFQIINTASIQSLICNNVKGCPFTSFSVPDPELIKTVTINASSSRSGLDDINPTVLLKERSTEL
Kind of assay: Inhibition of human recombinant COX2 expressed in insect Sf9 cells by enzyme immunoassay.

In assay [3] the target is T3, Prostaglandin G/H synthase 1 (Homo sapiens, UniProt P23219). Kind of assay: Inhibition of human recombinant COX1 in human platelets by enzyme immunoassay. The method, boiled down: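 Source was washed human platelets (5×10^7 cells/mL) in modified HEPES buffer, pH 7.4. Compounds were preincubated 15 min at 37 °C, then 100 µM arachidonic acid was added for 15 min at 37 °C. The reaction was stopped with 1 N HCl. COX-1 activity was read as PGE2 by EIA.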

The target in assay [4] is T4, Prostaglandin G/H synthase 2 (Mus musculus, UniProt Q05769).
T4 sequence (Q05769 whole entry): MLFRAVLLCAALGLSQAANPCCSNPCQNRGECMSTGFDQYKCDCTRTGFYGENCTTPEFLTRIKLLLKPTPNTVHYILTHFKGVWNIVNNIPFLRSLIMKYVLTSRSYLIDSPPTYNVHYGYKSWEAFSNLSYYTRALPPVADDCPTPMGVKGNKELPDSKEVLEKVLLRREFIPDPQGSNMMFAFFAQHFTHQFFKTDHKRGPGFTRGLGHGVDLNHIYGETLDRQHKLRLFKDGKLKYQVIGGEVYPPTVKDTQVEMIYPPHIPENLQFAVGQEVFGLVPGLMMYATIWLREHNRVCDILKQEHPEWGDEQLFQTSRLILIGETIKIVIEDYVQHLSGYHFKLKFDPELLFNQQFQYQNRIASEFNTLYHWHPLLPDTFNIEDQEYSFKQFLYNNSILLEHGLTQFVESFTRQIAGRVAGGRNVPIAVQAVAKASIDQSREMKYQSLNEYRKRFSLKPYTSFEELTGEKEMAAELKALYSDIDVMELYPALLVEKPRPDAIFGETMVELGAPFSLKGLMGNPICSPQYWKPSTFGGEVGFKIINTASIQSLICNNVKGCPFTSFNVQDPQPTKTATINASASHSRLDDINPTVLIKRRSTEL
Kind of assay: Inhibition of COX2 in mouse RAW264.7 cells by enzyme immunoassay.

For assay [5], the target named is T5, Polyunsaturated fatty acid 5-lipoxygenase (Homo sapiens, UniProt P09917).
T5 sequence (P09917 whole entry): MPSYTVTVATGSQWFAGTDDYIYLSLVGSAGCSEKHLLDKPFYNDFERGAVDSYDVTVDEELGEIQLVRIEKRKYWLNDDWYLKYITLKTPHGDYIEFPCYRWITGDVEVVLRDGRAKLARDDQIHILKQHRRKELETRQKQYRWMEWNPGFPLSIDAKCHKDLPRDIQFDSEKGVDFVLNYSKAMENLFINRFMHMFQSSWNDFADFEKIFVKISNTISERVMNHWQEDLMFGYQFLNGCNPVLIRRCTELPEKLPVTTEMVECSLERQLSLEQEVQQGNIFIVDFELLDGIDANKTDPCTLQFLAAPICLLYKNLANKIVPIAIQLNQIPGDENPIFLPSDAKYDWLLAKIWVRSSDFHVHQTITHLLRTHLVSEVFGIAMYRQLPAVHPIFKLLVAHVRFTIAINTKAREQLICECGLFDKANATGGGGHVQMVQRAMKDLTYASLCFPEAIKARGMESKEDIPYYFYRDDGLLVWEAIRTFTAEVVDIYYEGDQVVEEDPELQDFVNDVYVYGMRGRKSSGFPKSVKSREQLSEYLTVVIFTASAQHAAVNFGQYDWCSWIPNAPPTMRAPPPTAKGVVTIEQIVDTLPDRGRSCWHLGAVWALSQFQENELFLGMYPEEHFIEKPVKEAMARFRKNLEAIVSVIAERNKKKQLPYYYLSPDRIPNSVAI
Kind of assay: Inhibition of LOX5 in human PMBL by enzyme immunoassay. The essentials:
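Human peripheral blood mononuclear leukocytes (5×10^6 cells/mL) in HBSS pH 7.4, preincubated with compound 15 min at 37 °C. Stimulated with 30 µM A23187 for 15 min at 37 °C, stopped with 1 N HCl, neutralized with NaOH and centrifuged. Supernatant LTB4 measured by EIA.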

Assay [6] relates to THP-1. Kind of assay: Antiinflammatory activity in human THP1 cells assessed as inhibition of LPS-induced TNFalpha release at 10 uM by ELISA. Type of assay: functional. The method, boiled down:
(§1)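 THP-1 monocytes differentiated to macrophages over 72 h with conditioned medium from cells given 200 ng/mL PMA for 24 h, washed, and rested 24 h. Cells pretreated with compound (0.01–10 uM) for 1 h at 37 °C, then stimulated with 100 ng/mL LPS for 24 h. TNF-α release measured, mean ± SD of duplicates.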
Background: ELISA stands for enzyme-linked immunosorbent assay.

Assay [7] has as its system THP-1. Kind of assay: Antiinflammatory activity in human THP1 cells assessed as inhibition of LPS-induced TNFalpha release by ELISA. Type of assay: functional, cell-based. The essentials:
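Differentiated THP-1 macrophages were used. They were made by 72 h culture in conditioned medium from THP-1 cells treated with 200 ng/mL PMA for 24 h, washed and rested 24 h. Cells were preincubated with compounds at 0.01, 0.1, 1 and 10 µM for 1 h at 37 °C, then stimulated with 100 ng/mL LPS for 24 h. Duplicate determinations, mean ± SD.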

In assay [8] the target is Mitogen-activated protein kinase 14 (Homo sapiens) (UniProt Q16539). Nature of the assay: Inhibition of p38alpha MAPK at 10 uM.
Assay [9] has as its target T6, Prostaglandin G/H synthase 2 (Homo sapiens) (UniProt P35354).
T6 sequence (whole entry): T2 sequence (P35354 whole entry)
Particulars: THP-1, at 10 µM.

For assay [10], the target named is T6, Prostaglandin G/H synthase 2 (Homo sapiens). Nature of the assay: Inhibition of human recombinant COX2 expressed in insect Sf9 cells at 10 uM by enzyme immunoassay.
The target of assay [11] is T3, Prostaglandin G/H synthase 1. Nature of the assay: Inhibition of human recombinant COX1 in human platelets at 10 uM by enzyme immunoassay. The essentials:
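Washed human platelets (5×10^7 cells/mL) in modified HEPES buffer pH 7.4, preincubated with compound 15 min at 37 °C. Reaction started with 100 µM arachidonic acid, run 15 min at 37 °C, stopped with 1 N HCl. PGE2 quantified by EIA.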

The subject of assay [12] is THP-1. Kind of assay: Antiinflammatory activity in human THP1 cells assessed as inhibition of LPS-induced TNFalpha release at 1 uM by ELISA. The class given is functional. The method, boiled down:
as §1

T3 sequence (P23219 whole entry): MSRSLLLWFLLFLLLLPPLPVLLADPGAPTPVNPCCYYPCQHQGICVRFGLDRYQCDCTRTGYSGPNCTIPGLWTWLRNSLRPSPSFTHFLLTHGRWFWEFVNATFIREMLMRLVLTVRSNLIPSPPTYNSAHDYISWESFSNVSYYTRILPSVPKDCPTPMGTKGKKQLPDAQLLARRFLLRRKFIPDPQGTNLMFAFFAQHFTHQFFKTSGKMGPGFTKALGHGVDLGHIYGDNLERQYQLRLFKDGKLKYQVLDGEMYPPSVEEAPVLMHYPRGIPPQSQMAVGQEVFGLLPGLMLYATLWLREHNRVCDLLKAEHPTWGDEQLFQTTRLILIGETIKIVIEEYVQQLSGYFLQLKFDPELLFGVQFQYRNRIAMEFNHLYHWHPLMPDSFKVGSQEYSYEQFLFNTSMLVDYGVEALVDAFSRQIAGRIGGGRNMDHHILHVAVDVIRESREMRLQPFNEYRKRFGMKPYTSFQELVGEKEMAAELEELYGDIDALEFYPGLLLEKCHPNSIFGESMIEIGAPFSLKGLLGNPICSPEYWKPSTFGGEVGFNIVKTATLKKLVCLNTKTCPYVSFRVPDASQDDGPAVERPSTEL
Mitogen-activated protein kinase 14 (Homo sapiens), sequence (Q16539 whole entry): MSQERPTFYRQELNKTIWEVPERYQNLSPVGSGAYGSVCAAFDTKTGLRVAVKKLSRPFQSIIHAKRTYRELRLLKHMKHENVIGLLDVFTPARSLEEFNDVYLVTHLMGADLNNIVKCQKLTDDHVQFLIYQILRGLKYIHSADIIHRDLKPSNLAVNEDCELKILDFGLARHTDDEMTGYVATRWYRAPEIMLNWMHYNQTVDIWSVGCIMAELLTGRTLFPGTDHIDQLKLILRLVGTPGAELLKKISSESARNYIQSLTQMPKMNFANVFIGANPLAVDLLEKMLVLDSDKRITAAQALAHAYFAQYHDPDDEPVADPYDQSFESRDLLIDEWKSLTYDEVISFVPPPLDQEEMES

The IC50 is the concentration needed to halve the response being measured. `COc1ccc2c(c1)c(CC(=O)NCCc1ccccc1)c(C)n2C(=O)c1ccc(Cl)cc1`: the IC50 in assay [1] was determined as 56700 nM.

The term inhibition denotes the relative decrease from the control value, in per cent. In the case of `O=[N+]([O-])c1ccc2c(c1)S(=O)(=O)N=S2c1ccc(Br)cc1` (stereo unspecified), the IC50 in assay [2] stood at 1700 nM; in assay [3] it was 6700 nM; in assay [1], 2100 nM; in assay [4], 4400 nM; in assay [5], 1220 nM; with THP-1 [7] it was 440 nM. Further, the inhibition at 10 µM in the assay with THP-1 [6] is 92%. Besides, the inhibition entry in assay [8] is “inactive”. The same compound returned an inhibition in assay [9] of 77%.

In the case of `O=[N+]([O-])c1ccc2c(c1)S(c1ccc(Br)cc1)=NS2(=O)=O` (stereo unspecified), the inhibition was found to be 23% in assay [10] and 39% in [11]. For the same compound, the IC50 worked out at 1500 nM in assay [1], 18100 nM in assay [4] and 470 nM in assay [5]. In addition, the outcome in the assay on THP-1 [6] was inactive.

`NS(=O)(=O)c1ccc2c(c1)S(c1ccc(Br)cc1)=NS2(=O)=O` (stereo unspecified): the results for the inhibition in assay [10] and in [11] were 27% and 17%, respectively.

In the case of `C[C@@H]1C[C@H]2[C@@H]3CCC4=CC(=O)C=C[C@]4(C)[C@@]3(F)[C@@H](O)C[C@]2(C)[C@@]1(O)C(=O)CO` [DEXAMETHASONE], the inhibition at 1 µM in the assay on THP-1 [12] stood at 89%.

In the case of `CS(=O)(=O)Nc1ccc([N+](=O)[O-])cc1OC1CCCCC1` [NS-398], the IC50 in assay [1] is 63700 nM.

Turning to `Cc1ccc(-c2cc(C(F)(F)F)nn2-c2ccc(S(N)(=O)=O)cc2)cc1`, in the assay on THP-1 [6], the outcome was inactive.
